Source: ChEMBL document CHEMBL1124636, “3,4-Dihydro-2H-1-benzopyran-2-carboxylic acids and related compounds as leukotriene antagonists” (J Med Chem, 1989)
pIC50: −log10 of the molar value.

Experiments:
Cavia porcellus [1] = assay: (§1) Inhibition of leukotriene D4 induced bronchoconstriction in anesthetized guinea pigs after aerosol administration as 1% solution; assay type: functional
In short: (§2)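 Guinea pigs given propranolol 0.1 mg/kg iv 5 min before 5-min ultrasonic nebulizer exposure to aqueous, NaOH-neutralized drug (% w/v) or distilled water, breathing spontaneously. LTD4 50 µg/kg iv 30 s after exposure; tracheal pressure change.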

Cavia porcellus [2] = assay: Inhibition of leukotriene D4 induced bronchoconstriction in anesthetized guinea pigs after intravenous administration at a dose of 10 mg/kg; assay type: functional
In short: (§3)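 Male Hartley guinea pigs, 400–600 g, urethane 2 g/kg ip, jugular cannula, propranolol 0.1 mg/kg iv 5 min before challenge, succinylcholine 1.2 mg/kg iv, ventilated. Vehicle or drug iv 30 s before LTD4 25 µg/kg iv; tracheal pressure change.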

[3] = test system: Cysteinyl leukotriene receptor (Cavia porcellus); assay: Inhibitory activity of compound to block binding of radiolabeled leukotriene D4 to receptor sites in homogenized guinea pig lung at 10 uM
Cavia porcellus [4] = assay: Inhibition of leukotriene D4 induced bronchoconstriction in anesthetized guinea pigs after intravenous administration; assay type: functional; conditions: read-out: ID50 (the source's name); in short: as §3
Cavia porcellus [5] = assay: In vivo guinea pig bronchoconstriction against leukotriene C4 when administered a compound dose (mg/kg) intravenously; assay type: functional; conditions: Lung, iv, read-out: ID50 (the source's name)
Cavia porcellus [6] = assay: In vivo guinea pig bronchoconstriction against leukotriene D4 when administered a compound dose (mg/kg) intravenously; assay type: functional; conditions: Lung, iv, read-out: ID50 (the source's name); in short: as §3
Cavia porcellus [7] = species: Cavia porcellus; assay: In vitro activity to inhibit leukotriene D4 induced contraction of guinea pig trachea; assay type: functional; conditions: read-out: pA2 (converted)
In short: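 Guinea pig tracheal smooth muscle contracted by LTD4; pA2 and Schild slope reported.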

Cavia porcellus [8] = species: Cavia porcellus; assay: In vitro activity to inhibit SRS-A induced contraction of guinea pig ileum
Cavia porcellus [9] = assay: as §1; assay type: functional, organism-based; in short: as §2
[10] = molecular target: Cysteinyl leukotriene receptor (Cavia porcellus); assay: Inhibitory activity to block binding of [3H]leukotriene D4 to LTD4 receptor sites in homogenized guinea pig lung
[11] = test system: Cysteinyl leukotriene receptor (Cavia porcellus); assay: Inhibitory activity to block binding of [3H]leukotriene D4 to LTD4 receptor sites in homogenized guinea pig lung at 10 uM
[12] = test system: Cysteinyl leukotriene receptor (Cavia porcellus); assay: Inhibitory activity to block binding of [3H]leukotriene D4 to Cysteinyl leukotriene D4 receptor sites in homogenized guinea pig lung at 10 uM
[13] = molecular target: T1, Cysteinyl leukotriene receptor 1 (Cavia porcellus, UniProt Q2NNR5); assay: Inhibitory activity of compound to block binding of [3H]leukotriene D4 to Cysteinyl leukotriene D4 receptor sites in homogenized guinea pig lung
T1 sequence (Q2NNR5 whole entry): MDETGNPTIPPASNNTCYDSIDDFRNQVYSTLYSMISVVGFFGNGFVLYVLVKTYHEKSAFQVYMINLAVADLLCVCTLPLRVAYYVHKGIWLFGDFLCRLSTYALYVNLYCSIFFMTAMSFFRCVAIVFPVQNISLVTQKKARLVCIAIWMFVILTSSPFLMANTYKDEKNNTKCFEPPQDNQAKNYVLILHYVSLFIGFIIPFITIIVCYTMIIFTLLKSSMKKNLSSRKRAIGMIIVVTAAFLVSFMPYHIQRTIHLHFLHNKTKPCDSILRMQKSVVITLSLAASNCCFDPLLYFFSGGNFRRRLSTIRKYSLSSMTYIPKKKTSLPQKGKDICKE
In short: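 Lung from male Hartley guinea pigs (400–500 g), homogenized in sucrose/Tris pH 7.5 with protease inhibitors; 30000g membrane pellet in 10 mM PIPES pH 7.5, 50 mM NaCl. Binding: Tyrode, 0.1% BSA, 1 mM glycine, 1 mM cysteine, 3.5 nM [3H]LTD4, 100–200 µg protein, 20 °C, 30 min; glass-fiber filtration. Nonspecific with 10^-6 M LTD4. Triplicate screen at 10 µM; IC50 by linear regression.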

Rattus norvegicus = species: Rattus norvegicus; assay: Inhibitory activity to inhibit Inophore-induced arachidonic acid metabolism (inhibition of LTB4 formation) in rat; assay type: functional, organism-based
In short: (§4)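 Rat peritoneal macrophages adhered 90 min at 37 °C, labeled with [14C]arachidonic acid 90 min, washed. Compound 30 min at 37 °C, then A23187 0.5 µM for 20 min. LTB4 and PGE2 in medium by radioimmunoassay.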

[14] = Inhibitory activity to inhibit Inophore-induced arachidonic acid metabolism (inhibition of PGE-2 formation) in rat; assay type: functional; in short: as §4
[15] = molecular target: Dual specificity calcium/calmodulin-dependent 3',5'-cyclic nucleotide phosphodiesterase 1A (Bos taurus, UniProt P14100); assay: Inhibition of bovine heart Phosphodiesterase 1A
Sequence of Dual specificity calcium/calmodulin-dependent 3',5'-cyclic nucleotide phosphodiesterase 1A (P14100 whole entry): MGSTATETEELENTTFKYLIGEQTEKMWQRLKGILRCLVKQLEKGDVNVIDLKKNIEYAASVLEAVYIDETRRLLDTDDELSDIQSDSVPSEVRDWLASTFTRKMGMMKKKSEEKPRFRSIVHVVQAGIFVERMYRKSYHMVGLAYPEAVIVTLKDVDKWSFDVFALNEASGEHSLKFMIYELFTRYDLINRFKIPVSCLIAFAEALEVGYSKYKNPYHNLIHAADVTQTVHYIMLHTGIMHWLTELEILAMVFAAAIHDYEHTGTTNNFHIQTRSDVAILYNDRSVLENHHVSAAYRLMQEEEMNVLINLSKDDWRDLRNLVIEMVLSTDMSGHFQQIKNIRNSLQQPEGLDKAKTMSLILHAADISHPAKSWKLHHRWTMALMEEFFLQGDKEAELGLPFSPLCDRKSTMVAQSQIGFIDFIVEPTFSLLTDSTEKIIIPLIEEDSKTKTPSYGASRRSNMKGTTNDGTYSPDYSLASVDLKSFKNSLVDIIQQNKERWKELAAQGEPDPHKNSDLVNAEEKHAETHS

[16] = molecular target: T2, Cysteinyl leukotriene receptor 1 (Cavia porcellus) (UniProt Q2NNR5); assay: as §1; conditions: concentration not given here; in short: as §2
T2 sequence (whole entry): T1 sequence (Q2NNR5 whole entry)

| Structure (SMILES) | Inhibition (Cavia porcellus [1]) [%] | inhibition in vivo at 10 mg/kg (Cavia porcellus [2]) [%] | inhibition [11] [%] | inhibition [12] [%] | other results |
| --- | --- | --- | --- | --- | --- |
| O=C(O)CCSC(SCCC(=O)O)c1ccccc1CCCCCCCCc1ccccc1 | 58 | 20 |  |  | Inhibition [3]: 81% |
| CCCc1c(OCCCSc2ccc([C@@H](O)[C@H](C)CC(=O)O)cc2)ccc(C(C)=O)c1O [L-649923] |  | 72 |  |  | ED50 (Cavia porcellus [4]): 6 mg/kg |
| CCCc1c(OCCCCCOc2cc3c(cc2C(C)=O)CC[C@H](C(=O)O)O3)ccc(C(C)=O)c1O |  |  |  |  | ED50 (Cavia porcellus [5]): 6 mg/kg; ED50 (Cavia porcellus [6]): 4 mg/kg; Kb (Cavia porcellus [7]): 0.794 µM; pIC50 (Cavia porcellus [8]): 7.00 |
| CCCc1c(OCCCCCOc2cc(OCC(=O)O)ccc2C(C)=O)ccc(C(C)=O)c1O | 46 | 20 | 65 |  | IC50 (Cavia porcellus [9]): 1 % conc; IC50 [10]: 5 µM |
| CCCc1c(OCCCCCOc2cc3c(cc2C(C)=O)CCC(CCCCC(=O)O)O3)ccc(C(C)=O)c1O (stereo not drawn) |  | 10 | 47 |  |  |
| CCCc1c(OCCC(C)(C)CCOc2cc3c(cc2C(C)=O)CCC(C(=O)O)O3)ccc(C(C)=O)c1O (stereo not drawn) | 23 | 15 | 68 |  | IC50 [10]: 7 µM |
| CCCc1c(OCCCCCOc2cc3c(cc2Br)CCC(C(=O)O)O3)ccc(C(C)=O)c1O (stereo not drawn) | 0 | 13 |  | 57 |  |
| CCCc1c(OCCCCCOc2cc3c(cc2C(C)=O)CC(C(=O)O)O3)ccc(C(C)=O)c1O (stereo not drawn) | 88 | 25 |  | 12 | IC50 (Cavia porcellus [9]): 0.04 % conc |
| CCCc1c(OCCOCCOc2cc3c(cc2C(C)=O)CCC(C(=O)O)O3)ccc(C(C)=O)c1O (stereo not drawn) | 31 | 50 |  | 8 | ED50 (Cavia porcellus [4]): 10 mg/kg |
| CCCc1c(OCCCCCOc2cc3c(cc2C(C)=O)CCC(C(=O)O)C3)ccc(C(C)=O)c1O (stereo not drawn) | 23 | 51 |  | 65 | pIC50 [13]: 5.15; ED50 (Cavia porcellus [2]; read-out: ID50 (the source's name)): 10 mg/kg |
| CC(C)c1ccc2c(c1)c(SC(C)(C)C)c(CC(C)(C)C(=O)O)n2Cc1ccc(Cl)cc1 |  |  |  |  | pIC50 (Rattus norvegicus): 6.70; pIC50 [14]: 5.30 |
| Cn1c(=O)c2[nH]cnc2n(C)c1=O [THEOPHYLLINE] |  |  |  |  | pIC50 [15]: 3.30 |
| CCCc1c(OCCCCCOc2cc3c(cc2[N+](=O)[O-])CCC(C(=O)O)O3)ccc(C(C)=O)c1O (stereo not drawn) | 0 | 18 | 48 |  |  |
| CCCc1c(OCCCCCCc2cc3c(cc2C(C)=O)CCC(C(=O)O)O3)ccc(C(C)=O)c1O (stereo not drawn) | 65 | 46 |  | 20 | IC50 (Cavia porcellus [9]): 0.3 % conc |
| CCCc1c(OCCCCCOc2c(C(C)=O)cc3c(c2CCC)OC(C(=O)O)CC3)ccc(C(C)=O)c1O (stereo not drawn) |  |  |  |  | inhibition [16]: 44% |
| CCCc1c(OCCCCCOc2cc3c(cc2C(C)=O)CCC(C(=O)NS(=O)(=O)c2ccccc2)O3)ccc(C(C)=O)c1O (stereo not drawn) | 53 | 26 | 87 |  | IC50 (Cavia porcellus [9]): 1 % conc; IC50 [10]: 2 µM |
| CCCc1c(OCCCCCCOc2cc3c(cc2C(C)=O)CCC(C(=O)O)O3)ccc(C(C)=O)c1O (stereo not drawn) | 36 | 66 |  | 96 | pIC50 [13]: 5.30; ED50 (Cavia porcellus [4]): 5 mg/kg |
| CCCc1c(OCCCCCOc2cc3c(cc2C(C)=O)CCC(C)(C(=O)O)O3)ccc(C(C)=O)c1O (stereo not drawn) | 85 | 50 | 64 |  | IC50 (Cavia porcellus [9]): 0.2 % conc; ED50 (Cavia porcellus [4]): 10 mg/kg; IC50 [10]: 6 µM |
